Assay results taken from ChEMBL document CHEMBL3769319, “Antischistosomal activity of N,N'-arylurea analogs against Schistosoma japonicum” (Bioorg Med Chem Lett, 2016).
Active and inactive are the calls of the source. No cut-off for these calls is given here.

Columns and labels:
Schistosoma japonicum [1] = experiment: Antischistosomal activity against juvenile stage of Schistosoma japonicum at 32 uM after 72 hrs by microscopy
Schistosoma japonicum [2] = experiment: Antischistosomal activity against juvenile stage of Schistosoma japonicum infected in ICR mouse assessed as reduction of parasite burden at 400 mg/kg, po administered as single dose measured after 14 days; format: functional; design: scale not given: the % may be the effect or the level left
Schistosoma japonicum [3] = experiment: Antischistosomal activity against juvenile stage of Schistosoma japonicum after 72 hrs by microscopy; format: functional, organism-based
Method in brief: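 Juvenile S. japonicum were screened at 32 µM for 72 h. Compounds that killed worms were then tested three times in 2-fold serial dilutions from 32 to 2 µM, each incubated 72 h, and IC50 was calculated.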

Schistosoma japonicum [4] = experiment: Antischistosomal activity against adult stage of Schistosoma japonicum after 72 hrs by microscopy; format: functional, organism-based
Schistosoma japonicum [5] = experiment: Antischistosomal activity against adult stage of Schistosoma japonicum infected in ICR mouse assessed as reduction of parasite burden at 400 mg/kg, po administered as single dose measured after 14 days; format: functional; design: scale not given: the % may be the effect or the level left
Method in brief: (§1)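 Mice with adult S. japonicum infection got one oral dose (200 or 400 mg/kg) as an ultrasound-aided corn oil suspension; one group got an HP-β-CD complex solution instead. Untreated infected mice served as controls, 5–6 per group. Worm counts (mean, SD) gave percent worm burden reduction against control.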

Schistosoma japonicum [6] = experiment: Antischistosomal activity against juvenile stage of Schistosoma japonicum infected in ICR mouse assessed as reduction of parasite burden at 200 mg/kg, po administered as single dose measured after 14 days; format: functional; design: scale not given: the % may be the effect or the level left
Schistosoma japonicum [7] = experiment: Antischistosomal activity against adult stage of Schistosoma japonicum infected in ICR mouse assessed as reduction of parasite burden at 200 mg/kg, po administered as single dose measured after 14 days; format: functional; design: scale not given: the % may be the effect or the level left
Method in brief: as §1

Schistosoma mansoni = experiment: Antischistosomal activity against Schistosoma mansoni infected in mouse assessed as reduction of parasite burden at 400 mg/kg, po administered as single dose; format: functional; design: scale not given: the % may be the effect or the level left

O=C(Nc1ccccn1)Nc1ccccn1
Activity (Schistosoma japonicum [1]): inactive

O=C(Nc1ccc(Cl)c(Cl)c1)Nc1ccc(N2CCOCC2)c(C(F)(F)F)c1
Activity (Schistosoma japonicum [2]): 18.8%
IC50 (Schistosoma japonicum [3]): 9.6 µM
IC50 (Schistosoma japonicum [4]): 8.4 µM
Activity (Schistosoma japonicum [5]): 3.4%

O=C(Nc1ccc(Cl)c(Cl)c1)NN1CCN(c2ccccc2)CC1
Activity (Schistosoma japonicum [1]): inactive

O=C(Nc1ccc(Cl)c(Cl)c1)NC1CCCCC1
Activity (Schistosoma japonicum [1]): inactive

O=C(Nc1ccc(Cl)c(Cl)c1)Nc1cccc2ccccc12
IC50 (Schistosoma japonicum [3]): 12.8 µM

O=C(Nc1ccc(Cl)c(Cl)c1)NC12CC3CC(CC(C3)C1)C2
Activity (Schistosoma japonicum [1]): inactive

O=C(Nc1ccccc1S(=O)(=O)N1CCOCC1)Nc1ccccc1S(=O)(=O)N1CCOCC1
IC50 (Schistosoma japonicum [3]): 22.6 µM

O=C(Nc1ccc(Cl)c(Cl)c1)C(=O)Nc1ccc(Cl)c(Cl)c1
Activity (Schistosoma japonicum [1]): inactive

O=C(Nc1ccc(F)c(F)c1)Nc1ccc(F)c(F)c1
Activity (Schistosoma japonicum [2]): 6.4%
IC50 (Schistosoma japonicum [3]): 7 µM
IC50 (Schistosoma japonicum [4]): 5.1 µM
Activity (Schistosoma japonicum [5]): 2.3%

COc1ccccc1NC(=O)Nc1ccc(Cl)c(Cl)c1
Activity (Schistosoma japonicum [1]): inactive

Clc1ccc(Nc2cc(Nc3ccc(Cl)c(Cl)c3)ncn2)cc1Cl
Activity (Schistosoma japonicum [1]): inactive

COc1cccc(NC(=O)Nc2ccc(Cl)c(Cl)c2)c1
Activity (Schistosoma japonicum [1]): inactive

O=C1N(c2ccc(Cl)c(Cl)c2)CCN1c1ccc(Cl)c(C(F)(F)F)c1
Activity (Schistosoma japonicum [1]): inactive

O=C(Nc1cnc(Cl)c(Cl)c1)Nc1cnc(Cl)c(Cl)c1
Activity (Schistosoma japonicum [1]): inactive

S=C(Nc1ccc(Cl)c(Cl)c1)Nc1ccc(Cl)c(Cl)c1
Activity (Schistosoma japonicum [1]): inactive

O=C(Nc1ccc(Cl)c(Cl)c1)Nc1ccc(Cl)c(C(F)(F)F)c1
IC50 (Schistosoma japonicum [3]): 2.5 µM
IC50 (Schistosoma japonicum [4]): 1.5 µM
Activity (Schistosoma japonicum [6]): 11.6%
Activity (Schistosoma japonicum [7]): 26.6%

O=C(Nc1ccc(Cl)c(Cl)c1)Nc1cnc(Cl)c(Cl)c1
IC50 (Schistosoma japonicum [3]): 11.3 µM

O=C(Nc1ccc(Cl)c(C(F)(F)F)c1)Nc1ccc(Cl)c(C(F)(F)F)c1
IC50 (Schistosoma japonicum [3]): 2.8 µM
IC50 (Schistosoma japonicum [4]): 2.2 µM
Activity (Schistosoma japonicum [6]): 33.4%
Activity (Schistosoma japonicum [7]): 32.6%

O=C(Nc1ccc(Cl)c(Cl)c1)Nc1cccc2cnccc12
IC50 (Schistosoma japonicum [3]): 22.6 µM

Cc1ccc(NC(=O)Nc2ccc(Cl)c(Cl)c2)cc1Cl
IC50 (Schistosoma japonicum [3]): 12.7 µM

O=C(Nc1ccc(Cl)c(Cl)c1)Nc1ccccc1F
Activity (Schistosoma japonicum [1]): inactive

O=C(C1CCCCC1)N1CC(=O)N2CCc3ccccc3C2C1 (stereo not drawn) [PRAZIQUANTEL]
Activity (Schistosoma japonicum [5]): 90.7%

O=C(Nc1ccc(N2CCOCC2)c(C(F)(F)F)c1)Nc1ccc(N2CCOCC2)c(C(F)(F)F)c1
IC50 (Schistosoma japonicum [3]): 22.6 µM

O=S(=O)(Nc1ccc(Cl)c(Cl)c1)Nc1ccc(Cl)c(Cl)c1
IC50 (Schistosoma japonicum [3]): 22.6 µM
Activity (Schistosoma japonicum [1]): Active

O=C(Nc1cccnc1)Nc1cccnc1
Activity (Schistosoma japonicum [1]): inactive

N#Cc1cc(NC(=O)Nc2ccc(Cl)c(Cl)c2)ccc1F
Activity (Schistosoma japonicum [2]): 14.6%
IC50 (Schistosoma japonicum [3]): 4.3 µM
IC50 (Schistosoma japonicum [4]): 2.2 µM
Activity (Schistosoma japonicum [5]): 11.4%

O=C(Nc1cccc(Cl)c1)Nc1ccc(Cl)c(Cl)c1
IC50 (Schistosoma japonicum [3]): 10.1 µM

Cc1ccc(NC(=O)Nc2ccc(Cl)c(Cl)c2)cc1
Activity (Schistosoma japonicum [1]): inactive

Clc1nc(Nc2ccc(Cl)c(Cl)c2)nc(Nc2ccc(Cl)c(Cl)c2)n1
Activity (Schistosoma japonicum [1]): inactive

C[C@H]1[C@H](OC(=O)CCC(=O)O)O[C@@H]2O[C@@]3(C)CC[C@H]4[C@H](C)CC[C@@H]1[C@@]24OO3 [ARTESUNATE]
Activity (Schistosoma japonicum [2]): 72.4%

Clc1ccc(Nc2nc(Nc3ccc(Cl)c(Cl)c3)nc(N3CCOCC3)n2)cc1Cl
IC50 (Schistosoma japonicum [3]): 19 µM
Activity (Schistosoma japonicum [1]): Active

O=C(Nc1ccc(F)c(F)c1)Nc1ccc(Cl)c(Cl)c1
Activity (Schistosoma japonicum [2]): 27.8%
IC50 (Schistosoma japonicum [3]): 4.7 µM
IC50 (Schistosoma japonicum [4]): 2.2 µM
Activity (Schistosoma japonicum [5]): 0%

Nc1ccc(NC(=O)Nc2ccc(Cl)c(Cl)c2)cc1
Activity (Schistosoma japonicum [1]): inactive

O=C(Nc1cccnc1)Nc1ccc(Cl)c(Cl)c1
Activity (Schistosoma japonicum [1]): inactive

O=C(Nc1ccc(Cl)c(Cl)c1)Nc1ccc(Cl)c(Cl)c1
Activity (Schistosoma japonicum [2]): 32.2%
IC50 (Schistosoma japonicum [3]): 4.4 µM
IC50 (Schistosoma japonicum [4]): 2.2 µM
Activity (Schistosoma japonicum [5]): 9.3%
Activity (Schistosoma mansoni): 52.5%

COc1ccc(NC(=O)Nc2ccc(Cl)c(Cl)c2)cc1
Activity (Schistosoma japonicum [1]): inactive

O=C1C(=O)N(c2ccc(Cl)c(C(F)(F)F)c2)C(=O)N1c1ccc(Cl)c(Cl)c1
Activity (Schistosoma japonicum [1]): inactive

O=C1N(c2ccc(Cl)c(Cl)c2)C(O)C(O)N1c1ccc(Cl)c(C(F)(F)F)c1 (stereo not drawn)
Activity (Schistosoma japonicum [1]): inactive

CCCCNC(=O)Nc1ccc(Cl)c(Cl)c1
Activity (Schistosoma japonicum [1]): inactive
